Columns and labels:
[1] = target: T1, Hexokinase-4 (Homo sapiens) (UniProt P35557); assay: Activation of human recombinant glucokinase expressed in Escherichia coli BL21(DE3) coexpressing G6PDH assessed as glucose 6-phosphate formation by spectrometric analysis relative to control
T1 sequence (whole entry): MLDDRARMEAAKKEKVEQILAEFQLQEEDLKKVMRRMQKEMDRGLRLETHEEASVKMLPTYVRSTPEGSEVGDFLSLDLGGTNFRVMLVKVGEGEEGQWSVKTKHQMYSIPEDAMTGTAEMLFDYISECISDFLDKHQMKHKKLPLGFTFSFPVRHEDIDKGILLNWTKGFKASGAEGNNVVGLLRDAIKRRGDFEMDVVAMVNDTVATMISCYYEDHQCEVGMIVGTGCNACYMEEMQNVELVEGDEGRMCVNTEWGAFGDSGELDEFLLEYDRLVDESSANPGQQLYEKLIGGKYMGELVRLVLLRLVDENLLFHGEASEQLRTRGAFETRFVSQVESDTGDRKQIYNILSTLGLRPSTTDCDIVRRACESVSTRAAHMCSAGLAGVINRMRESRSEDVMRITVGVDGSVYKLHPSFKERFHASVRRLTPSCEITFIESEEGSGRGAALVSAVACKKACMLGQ
Summary of the method: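 N-terminal His6-tagged human GK, expressed in E. coli BL21(DE3), purified on Ni-NTA. NADPH formation followed as rate of A340. Fold activation taken against DMSO control (100%), and maximum fold reported.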

[2] = target: T2, Hexokinase-4 (Homo sapiens, UniProt P35557); assay: Activation of human recombinant glucokinase expressed in Escherichia coli BL21(DE3) coexpressing G6PDH assessed as glucose 6-phosphate formation by spectrometric analysis
T2 sequence (P35557 whole entry): T1 sequence (whole entry)

[3] = Cmax in ICR mouse at 20 mg/kg, po; type: ADME, organism-based; set-up: dose 20 mg/kg, route oral; details: in vivo
Summary of the method: (§1)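 Mice received a single iv dose of 10 mg/kg or a single po dose of 20 mg/kg. Vehicle was DMSO, tween-80 and normal saline. Plasma concentration–time data gave CL, Vss and t1/2 from the iv arm, and Cmax, Tmax, AUC0-∞ and F from the po arm. Values are the average of three runs.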

[4] = Volume of distribution at steady state in ICR mouse at 10 mg/kg, iv; type: ADME, organism-based; set-up: dose 10 mg/kg, route intravenous; details: in vivo, read-out: Vdss; summary of the method: as §1
[5] = Half life in ICR mouse at 10 mg/kg, iv; type: ADME, organism-based; set-up: dose 10 mg/kg, route intravenous; details: in vivo; summary of the method: as §1
[6] = AUC (0 to infinity) in ICR mouse at 20 mg/kg, po; type: ADME, organism-based; set-up: time infinity, dose 20 mg/kg, route oral; details: plasma; summary of the method: as §1
[7] = tested on: Mus musculus; assay: Hypoglycemic activity in ICR mouse assessed as reduction in blood glucose level at 10 mg/kg, po measured within 1 hr relative to control; type: functional; set-up: scale not given: the % may be the effect or the level left
Summary of the method: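 Male ICR mice, 8 weeks old, on a reversed light cycle, were fasted 2 h with water allowed and grouped by body weight. They were dosed orally with 10 mg/kg or with vehicle (0.5% carboxymethylcellulose). Blood glucose was tracked, with ΔBG taken from 0 min, and reduction expressed against vehicle within 1 h. Mean ± SEM, n = 6.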

[8] = Clearance in ICR mouse at 10 mg/kg, iv; type: ADME, organism-based; set-up: dose 10 mg/kg, route intravenous; details: in vivo; summary of the method: as §1
[9] = Oral bioavailability in ICR mouse at 20 mg/kg; type: ADME, organism-based; details: in vivo; summary of the method: as §1
[10] = Tmax in ICR mouse at 20 mg/kg, po; type: ADME, organism-based; set-up: dose 20 mg/kg, route oral; details: in vivo; summary of the method: as §1
[11] = target: T1, Hexokinase-4 (Homo sapiens); assay: Ratio of EC50 for GK50 to compound for activation of human recombinant glucokinase expressed in Escherichia coli BL21(DE3) coexpressing G6PDH assessed as glucose 6-phosphate formation by spectrometric analysis
Summary of the method: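 EC50 obtained in the same G6PDH-coupled A340 assay of His6-tagged human GK, with GK50 run in parallel. Six compound concentrations per curve, and fold activity over DMSO control fitted to a four-parameter logistic sigmoid. Values are means of three independent experiments.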

| SMILES | fold change (FC) [1] | EC50 [2] [nM] | further results |
| --- | --- | --- | --- |
| COC1CCN(S(=O)(=O)c2ccc(Oc3cc(OCC=C(C)C)cc(C(=O)Nc4cc(C)n(C)n4)c3)cc2)CC1 | 1.8 | 460 | – |
| CC(C)=CCOc1cc(Oc2ccc(S(=O)(=O)N3CC4CCC(C3)O4)cc2)cc(C(=O)Nc2ncc(F)s2)c1 | 1.9 | 78 | – |
| COC1CCN(S(=O)(=O)c2ccc(Oc3cc(OCC=C(C)C)cc(C(=O)Nc4nccs4)c3)cc2)CC1 | 1.7 | 90.4 | – |
| CC(C)=CCOc1cc(Oc2ccc(S(=O)(=O)N3C[C@@H](C)O[C@@H](C)C3)cc2)cc(C(=O)Nc2ccn(C)n2)c1 | 1.8 | 265 | – |
| CC(C)=CCOc1cc(Oc2ccc(S(=O)(=O)N3CC4CCC(C3)O4)cc2)cc(C(=O)Nc2ccn(C)n2)c1 | 1.7 | 242 | – |
| COC1CCN(S(=O)(=O)c2ccc(Oc3cc(OCC=C(C)C)cc(C(=O)Nc4ccn(C)n4)c3)cc2)CC1 | 1.7 | 491 | – |
| CC(C)=CCOc1cc(Oc2ccc(S(=O)(=O)C3CC3)cc2)cc(C(=O)Nc2nc(C(C)(C)C)cs2)c1 | 0.7 | 890 | – |
| CC(C)=CCOc1cc(Oc2ccc(S(=O)(=O)C3CC3)cc2)cc(C(=O)Nc2nccn3ccnc23)c1 | – | > 1000 | – |
| CC(C)=CCOc1cc(Oc2ccc(S(=O)(=O)N3C[C@@H](C)O[C@@H](C)C3)cc2)cc(C(=O)Nc2cc(C)n(C)n2)c1 | 1.6 | 44.8 | – |
| CC(C)=CCOc1cc(Oc2ccc(S(=O)(=O)N3CC4CCC(C3)O4)cc2)cc(C(=O)Nc2nccs2)c1 | 1.7 | 101 | – |
| CC(C)=CCOc1cc(Oc2ccc(S(=O)(=O)C3CC3)cc2)cc(C(=O)NC2=NC(=O)CS2)c1 | 1.5 | 120 | – |
| CC(C)=CCOc1cc(Oc2ccc(S(=O)(=O)N3CCOCC3)cc2)cc(C(=O)Nc2ccn(C)n2)c1 | 3 | 297 | – |
| CC(C)=CCOc1cc(Oc2ccc(S(=O)(=O)N3CCOCC3)cc2)cc(C(=O)Nc2ncc(F)s2)c1 | 1.8 | 52 | – |
| CC(C)=CCOc1cc(Oc2ccc(S(=O)(=O)N3CCOCC3)cc2)cc(C(=O)Nc2nccs2)c1 | 2.1 | 48 | – |
| CC(C)=CCOc1cc(Oc2ccc(S(=O)(=O)C3CC3)cc2)cc(C(=O)Nc2ncc(F)s2)c1 | 1.8 | 47.7 | – |
| CC(C)=CCOc1cc(Oc2ccc(S(=O)(=O)C3CC3)cc2)cc(C(=O)Nc2nc(-c3ccc(F)cc3)cs2)c1 | 0.9 | 250 | – |
| CC(C)=CCOc1cc(Oc2ccc(S(=O)(=O)C3CC3)cc2)cc(C(=O)Nc2nccs2)c1 | 2.4 | 28.3 | Cmax [3]: 15800 ng/mL; Ratio EC50 [11]: 8; Vd [4]: 0.28 L/kg; half-life [5]: 2.3 h; AUC(0-inf) [6]: 39800 ng·h/mL; Activity [7]: 5.5%; clearance [8]: 3.33 mL/min/kg; bioavailability [9]: 38.6%; Tmax [10]: 1 h |
| CC(C)=CCOc1cc(Oc2ccc(S(=O)(=O)N3CC[C@H](F)C3)cc2)cc(C(=O)Nc2nccs2)c1 | 1.9 | 52.3 | – |

Now from value to molecule, other results behind:

| fold change (FC) [1] | EC50 [2] [nM] | SMILES | further results |
| --- | --- | --- | --- |
| 1.6 | 165 | CC(C)=CCOc1cc(Oc2ccc(S(=O)(=O)C3CC3)cc2)cc(C(=O)Nc2cnc(C)cn2)c1 | – |
| 1.5 | 95.1 | CC(C)=CCOc1cc(Oc2ccc(S(=O)(=O)N3CCOCC3)cc2)cc(C(=O)Nc2cc(C)n(C)n2)c1 | – |
| 1.7 | 65.4 | CC(C)=CCOc1cc(Oc2ccc(S(=O)(=O)N3C[C@@H](C)O[C@@H](C)C3)cc2)cc(C(=O)Nc2ncc(F)s2)c1 | – |
| 1.7 | 64.6 | COC1CCN(S(=O)(=O)c2ccc(Oc3cc(OCC=C(C)C)cc(C(=O)Nc4ncc(F)s4)c3)cc2)CC1 | – |
| 1.9 | 63.1 | CC(C)=CCOc1cc(Oc2ccc(S(=O)(=O)N3CC[C@H](F)C3)cc2)cc(C(=O)Nc2cc(C)n(C)n2)c1 | – |
| 1.5 | 90.1 | CC(C)=CCOc1cc(Oc2ccc(S(=O)(=O)C3CC3)cc2)cc(C(=O)Nc2cc(C)n(C)n2)c1 | – |
| 1.5 | 144 | CC(C)=CCOc1cc(Oc2ccc(S(=O)(=O)N3CC4CCC(C3)O4)cc2)cc(C(=O)Nc2cc(C)n(C)n2)c1 | – |
| 2.2 | 44.8 | CC(C)=CCOc1cc(Oc2ccc(S(=O)(=O)N3CC[C@H](F)C3)cc2)cc(C(=O)Nc2ncc(F)s2)c1 | Cmax [3]: 1090 ng/mL; Vd [4]: 1.2 L/kg; half-life [5]: 5.9 h; AUC(0-inf) [6]: 1790 ng·h/mL; Activity [7]: 8.1%; clearance [8]: 17.8 mL/min/kg; bioavailability [9]: 9.5%; Tmax [10]: 1 h |
| 1.5 | 62.6 | CC(C)=CCOc1cc(Oc2ccc(S(=O)(=O)N3C[C@@H](C)O[C@@H](C)C3)cc2)cc(C(=O)Nc2nccs2)c1 | – |
| 2.1 | 83.5 | CC(C)=CCOc1cc(Oc2ccc(S(=O)(=O)N3CC[C@H](F)C3)cc2)cc(C(=O)Nc2ccn(C)n2)c1 | – |

From ChEMBL document CHEMBL2021866, “Design, synthesis, and pharmacological evaluation of benzamide derivatives as glucokinase activators” (Bioorg Med Chem, 2012)
